pIC50: −log10 of the molar value.
How the values were obtained:
[1] = target: T1, Prostaglandin G/H synthase 2 (Mus musculus, UniProt Q05769); experiment: In vitro inhibitory activity against Prostaglandin G/H synthase 2 from freshly harvested mouse peritoneal macrophages; Not active
T1 sequence (Q05769 whole entry): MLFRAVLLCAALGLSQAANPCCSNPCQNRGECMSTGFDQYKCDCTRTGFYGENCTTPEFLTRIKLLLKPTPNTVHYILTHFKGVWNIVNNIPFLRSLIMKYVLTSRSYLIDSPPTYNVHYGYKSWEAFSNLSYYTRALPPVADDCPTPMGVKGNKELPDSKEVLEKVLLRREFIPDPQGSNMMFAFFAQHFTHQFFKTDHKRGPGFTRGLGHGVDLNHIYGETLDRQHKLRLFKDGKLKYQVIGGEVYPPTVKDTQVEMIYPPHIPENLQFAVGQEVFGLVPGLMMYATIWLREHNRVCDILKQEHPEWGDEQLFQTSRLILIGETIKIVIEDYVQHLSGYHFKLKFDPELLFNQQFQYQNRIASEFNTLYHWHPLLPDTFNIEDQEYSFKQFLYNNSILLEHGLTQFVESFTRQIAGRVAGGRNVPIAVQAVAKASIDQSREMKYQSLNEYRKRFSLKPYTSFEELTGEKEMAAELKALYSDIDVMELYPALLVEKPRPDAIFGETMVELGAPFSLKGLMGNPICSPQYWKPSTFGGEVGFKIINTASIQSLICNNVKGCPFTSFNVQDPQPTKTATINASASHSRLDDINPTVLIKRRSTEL

[2] = target: T2, Prostaglandin G/H synthase 1 (Mus musculus) (UniProt P22437); experiment: In vitro percentage inhibitory activity against prostaglandin G/H synthase 1 from freshly harvested mouse peritoneal macrophages at 10 ug/mL
T2 sequence (whole entry): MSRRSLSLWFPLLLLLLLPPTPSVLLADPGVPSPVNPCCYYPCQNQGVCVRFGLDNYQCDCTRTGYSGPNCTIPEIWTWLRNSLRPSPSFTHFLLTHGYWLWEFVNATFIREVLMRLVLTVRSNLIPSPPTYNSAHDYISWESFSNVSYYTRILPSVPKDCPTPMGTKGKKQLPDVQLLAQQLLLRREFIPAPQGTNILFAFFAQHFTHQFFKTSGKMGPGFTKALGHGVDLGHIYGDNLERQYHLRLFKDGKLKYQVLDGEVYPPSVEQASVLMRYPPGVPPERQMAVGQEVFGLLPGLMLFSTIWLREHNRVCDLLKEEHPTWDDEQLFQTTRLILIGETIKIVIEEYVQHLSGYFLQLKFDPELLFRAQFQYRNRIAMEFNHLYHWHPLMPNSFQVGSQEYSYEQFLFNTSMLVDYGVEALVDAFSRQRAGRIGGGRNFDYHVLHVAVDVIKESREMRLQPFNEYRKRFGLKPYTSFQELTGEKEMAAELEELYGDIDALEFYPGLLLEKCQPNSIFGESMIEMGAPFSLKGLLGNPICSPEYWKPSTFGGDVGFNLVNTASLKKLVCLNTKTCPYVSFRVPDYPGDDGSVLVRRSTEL

Rattus norvegicus [3] = experiment: Inhibitory effect of compound on carrageenan-induced rat paw edema administered p.o. at 10 mg/kg; format: functional; conditions: route oral
In short: (§1)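 Compound given orally; paw swelling measured and expressed as percent inhibition, five animals per group.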

[4] = target: T1, Prostaglandin G/H synthase 2; experiment: Inhibitory activity against Prostaglandin G/H synthase 2 from freshly harvested mouse peritoneal macrophages
Rattus norvegicus [5] = experiment: Inhibitory effect of compound on carrageenan-induced rat paw edema administered p.o. at 3 mg/kg; format: functional; conditions: route oral; in short: as §1
[6] = target: T3, Prostaglandin G/H synthase 2 (Mus musculus) (UniProt Q05769); experiment: In vitro percentage inhibition of Prostaglandin G/H synthase 2 from freshly harvested mouse peritoneal macrophages at 10 ug/ml
T3 sequence (whole entry): T1 sequence (Q05769 whole entry)

[7] = Time of maximum plasma concentration in rat; format: ADME, organism-based
[8] = Maximum plasma concentration in rat; format: ADME, organism-based
[9] = Plasma half-life in rat; format: ADME, organism-based

| Structure (SMILES) | inhibition [2] [%] | pIC50 [4] | inhibition in vivo at 10 mg/kg (Rattus norvegicus [3]) [%] | other results |
| --- | --- | --- | --- | --- |
| COc1ccc2c(c1)c(CC(=O)O)c(C)n2C(=O)c1ccc(Cl)cc1 [INDOMETHACIN] |  |  | 42 |  |
| CS(=O)(=O)c1ccc(-c2occ(Cl)c(=O)c2-c2ccc(Cl)cc2)cc1 | < 5 |  |  |  |
| CCc1ccc(-c2c(-c3ccc(S(C)(=O)=O)cc3)occ(Cl)c2=O)cc1 | 14 | 6.14 | 4 |  |
| CS(=O)(=O)c1ccc(-c2occc(=O)c2-c2ccc(F)cc2)cc1 | < 5 | 5.65 |  |  |
| CS(=O)(=O)c1ccc(-c2occ(Cl)c(=O)c2-c2cccc(Cl)c2)cc1 | < 5 | 5.85 |  |  |
| CS(=O)(=O)c1ccc(-c2occ(Cl)c(=O)c2-c2ccc(O)cc2)cc1 | 17 |  |  | IC50 [1]: Not Active |
| CS(=O)(=O)c1ccc(-c2occ(Cl)c(=O)c2-c2ccc(-c3ccccc3)c(F)c2)cc1 | 70 | 7.06 |  |  |
| CS(=O)(=O)c1ccc(-c2oc3ccccc3c(=O)c2-c2cccnc2)cc1 |  |  | 25 |  |
| CS(=O)(=O)c1ccc(-c2occ(Cl)c(=O)c2-c2ccc(-c3ccccc3)cc2)cc1 | 68 | 7.04 | 21 |  |
| CS(=O)(=O)c1ccc(-c2occ(Cl)c(=O)c2-c2ccc(F)cc2F)cc1 | 6 | 5.86 |  | inhibition in vivo at 3 mg/kg (Rattus norvegicus [5]): 20% |
| CS(=O)(=O)c1ccc(-c2occ(Cl)c(=O)c2-c2cccc(F)c2)cc1 | < 5 | 5.85 |  |  |
| CS(=O)(=O)c1ccc(-c2occ(Cl)c(=O)c2-c2cccs2)cc1 | < 5 |  |  | inhibition [6]: 9% |
| Cc1ccc(-c2cc(C(F)(F)F)nn2-c2ccc(S(N)(=O)=O)cc2)cc1 [CELECOXIB] |  |  | 42 | inhibition in vivo at 3 mg/kg (Rattus norvegicus [5]): 29% |
| CS(=O)(=O)c1ccc(-c2occ(Cl)c(=S)c2-c2ccc(F)cc2)cc1 | < 5 | 6.08 |  |  |
| CS(=O)(=O)c1ccc(-c2occ(Cl)c(=O)c2-c2cc(F)cc(F)c2)cc1 | < 5 | 5.63 |  |  |

Continued, in another order:

| inhibition [2] [%] | pIC50 [4] | Structure (SMILES) | inhibition in vivo at 10 mg/kg (Rattus norvegicus [3]) [%] | other results |
| --- | --- | --- | --- | --- |
| < 5 |  | CS(=O)(=O)c1ccc(-c2occ(Cl)c(=O)c2-c2cccc(-c3ccccc3)c2)cc1 |  | IC50 [1]: Not Active |
| 19 | 5.20 | CS(=O)(=O)c1ccc(-c2occ(Cl)c(=O)c2-c2ccccc2F)cc1 |  |  |
| < 5 | 5.75 | Cc1ccc(-c2c(-c3ccc(S(C)(=O)=O)cc3)occ(Cl)c2=O)cc1 |  |  |
| < 5 |  | CS(=O)(=O)c1ccc(-c2occ(Cl)c(=O)c2-c2ccc(OCc3ccccc3)cc2)cc1 |  | IC50 [1]: Not Active |
| < 5 | 5.15 | CS(=O)(=O)c1ccc(-c2occ(Cl)c(=O)c2-c2cccnc2)cc1 |  |  |
| < 5 |  | CS(=O)(=O)c1ccc(-c2occ(Cl)c(=O)c2-c2ccc(F)cc2)cc1 | 33 | inhibition in vivo at 3 mg/kg (Rattus norvegicus [5]): 20% |
| 20 | 5.91 | CS(=O)(=O)c1ccc(-c2occ(Cl)c(=O)c2-c2ccc(F)c(F)c2)cc1 | 37 | Tmax [7]: 4 h; inhibition in vivo at 3 mg/kg (Rattus norvegicus [5]): 10%; Cmax [8]: 5100 ng/mL; half-life [9]: 3.7 h |
| < 5 | 5.16 | COc1ccc(-c2c(-c3ccc(S(C)(=O)=O)cc3)occ(Cl)c2=O)cc1 |  |  |
| < 5 | 6.13 | CS(=O)(=O)c1ccc(-c2occ(Cl)c(=O)c2-c2ccsc2)cc1 | 13 |  |
| < 5 | 5.97 | CS(=O)(=O)c1ccc(-c2occ(Cl)c(=O)c2-c2ccccc2)cc1 |  |  |

Reference: ChEMBL document CHEMBL1147555, “2,3-diarylpyran-4-ones: a new series of selective cyclooxygenase-2 inhibitors” (Bioorg Med Chem Lett, 2004)
